Results on 3 compounds are retold here after ChEMBL document CHEMBL3102735, “Enhancing the pharmacodynamic profile of a class of selective COX-2 inhibiting nitric oxide donors” (Bioorg Med Chem, 2014).

As a reminder, the solubility is the concentration that dissolves in the medium under given conditions. In general, Emax refers to the size of the effect at its maximum, as opposed to the concentration needed. The IC50 is the midpoint of a concentration-inhibition curve. Usually inhibition stands for the relative decrease from the control value, in per cent.

Each structure is given as a SMILES string. Values after ≈ are worked out from the molar mass of the structure shown. Active and inactive are the calls of the source. The rule behind the calls is not given here.

Data set [1] is described as follows: Solubility of the compound in phosphate buffer saline at pH 7.4 after 90 mins by HPLC analysis. The format is physicochemical. The gist of the method:
(§1)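 DMSO stock (20 mM) diluted 2 µL into 198 µL PBS 0.01 M pH 7.4 or pepsin-free SGF 0.05 M pH 1.5, duplicate wells, shaken 90 min at 300 rpm. Filtrates analysed by HPLC with photodiode-array detection against seven-point standards (1–200 µM).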

Data set [2] is described as follows: Solubility of the compound in simulated gastric fluid at pH 1.5 after 90 mins by HPLC analysis. The format is ADME. Summed up: as §1
The subject of data set [3] is Mus musculus. Description: Analgesic activity in po dosed Swiss albino mouse assessed as reduction of acetic acid-induced writhing measured every 10 mins after 5 mins of administration. The format is functional, organism-based. Summed up:
(§2)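 Male Swiss albino mice (23–25 g), compound given orally in CMC vehicle; writhing induced by 0.6% acetic acid (10 mL/kg) ip. Stretching movements counted for 10 min, starting 5 min after administration; percent reduction versus CMC-treated animals.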

The test system of data set [4] is Thoracic aorta. Description: Ex vivo vasorelaxant activity in Wistar rat endothelium thoracic aortic ring assessed as reduction of KCl-induced contraction at 0.001 uM to 10 uM relative to control. The format is functional. Summed up:
(§3)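 Endothelium-denuded thoracic aortic rings from male Wistar rats (250–350 g) in oxygenated Tyrode-type buffer at 37 °C, isometric tension recording. Rings precontracted with 30 mM KCl, then 3-fold increasing compound concentrations (1 nM–10 µM) added, also with 1 µM ODQ preincubated. Emax as % of KCl tone; pIC50; mean ± SE of 6–10 experiments.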

For data set [5], the system named is Thoracic aorta. Description: Ex vivo vasorelaxant activity in Wistar rat endothelium thoracic aortic ring assessed as reduction of KCl-induced contraction in presence of guanylate cyclase inhibitor ODQ. The format is functional. The gist of the method:
as §3

Data set [6] deals with Mus musculus. Description: Analgesic activity in Swiss albino mouse assessed as reduction of acetic acid-induced writhing at 40 mg/kg, po measured every 10 mins after 5 mins of administration relative to control. The format is functional. Further details: scale not given: the % may be the effect or the level left. Summed up:
as §2
(In general: Writhing tests count abdominal constrictions after an irritant is injected.)

In the next data set the test system is J774. Description: Selectivity index, ratio of IC50 for COX-1 to IC50 for COX-2 in mouse J774 cells. The format is cell-based. Summed up:
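J774 macrophages stimulated 24 h with E. coli LPS (10 µg/mL) to induce COX-2, with or without compound (0.01–10 µM); supernatant PGE2 by RIA. Triplicate wells, three experiments, percent inhibition versus control, IC50 by sigmoidal fit; selectivity as COX-1/COX-2 IC50 ratio.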

In data set [7] the target is T1, Prostaglandin G/H synthase 2 (Mus musculus, UniProt Q05769).
T1 sequence (Q05769 whole entry): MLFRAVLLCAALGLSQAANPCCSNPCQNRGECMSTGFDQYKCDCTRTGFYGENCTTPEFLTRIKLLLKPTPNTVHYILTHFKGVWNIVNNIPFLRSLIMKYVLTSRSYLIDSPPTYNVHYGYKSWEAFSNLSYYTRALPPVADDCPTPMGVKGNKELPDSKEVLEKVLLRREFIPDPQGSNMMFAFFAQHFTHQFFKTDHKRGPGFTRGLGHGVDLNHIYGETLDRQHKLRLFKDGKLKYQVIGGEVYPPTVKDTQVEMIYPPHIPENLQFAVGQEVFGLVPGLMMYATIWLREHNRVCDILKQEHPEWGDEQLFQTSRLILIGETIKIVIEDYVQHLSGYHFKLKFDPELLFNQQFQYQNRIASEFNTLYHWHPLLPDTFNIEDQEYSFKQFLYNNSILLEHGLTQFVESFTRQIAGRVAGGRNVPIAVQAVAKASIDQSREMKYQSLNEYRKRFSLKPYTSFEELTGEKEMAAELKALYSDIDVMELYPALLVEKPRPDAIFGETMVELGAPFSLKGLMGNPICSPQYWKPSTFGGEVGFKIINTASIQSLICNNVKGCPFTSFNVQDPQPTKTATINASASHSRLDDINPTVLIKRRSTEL
The data set is described as follows: Inhibition of LPS-induced COX-2 in mouse J774 cells using arachidonic acid as substrate assessed as inhibition of prostaglandin E2 production preincubated for 15 mins followed by substrate addition measured after 30 mins by RIA. The format is cell-based.

Data set [8] concerns the target T2, Prostaglandin G/H synthase 1 (Mus musculus, UniProt P22437).
T2 sequence (P22437 whole entry): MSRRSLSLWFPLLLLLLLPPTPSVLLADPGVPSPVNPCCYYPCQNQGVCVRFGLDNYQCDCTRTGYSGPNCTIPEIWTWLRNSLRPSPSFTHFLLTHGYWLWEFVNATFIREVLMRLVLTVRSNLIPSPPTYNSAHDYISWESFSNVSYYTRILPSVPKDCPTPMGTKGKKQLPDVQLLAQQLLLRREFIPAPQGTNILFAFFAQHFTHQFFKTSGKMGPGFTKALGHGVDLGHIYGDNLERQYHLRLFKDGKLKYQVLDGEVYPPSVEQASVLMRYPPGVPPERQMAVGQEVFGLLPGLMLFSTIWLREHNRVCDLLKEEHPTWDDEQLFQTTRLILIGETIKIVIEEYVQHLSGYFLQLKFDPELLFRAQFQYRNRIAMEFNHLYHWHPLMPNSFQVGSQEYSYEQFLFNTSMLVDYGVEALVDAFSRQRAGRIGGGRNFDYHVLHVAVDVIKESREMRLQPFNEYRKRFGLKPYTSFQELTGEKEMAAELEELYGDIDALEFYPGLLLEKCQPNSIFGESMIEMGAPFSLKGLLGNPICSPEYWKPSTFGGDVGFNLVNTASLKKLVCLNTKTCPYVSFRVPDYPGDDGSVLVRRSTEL
Description: Inhibition of COX-1 in mouse J774 cells using arachidonic acid as substrate assessed as inhibition of prostaglandin E2 production preincubated for 15 mins followed by substrate addition measured after 30 mins by RIA. The format is cell-based. Summed up: (§4)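 J774 murine macrophages pretreated 15 min with compound (10 µM; lower concentrations 0.01–1 µM where needed), then incubated 30 min at 37 °C with 15 µM arachidonic acid; supernatant PGE2 measured by RIA. Triplicate wells, mean of three experiments of percent inhibition versus control; IC50 by sigmoidal fit.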

In data set [9] the target is T3, Prostaglandin G/H synthase 2 (Mus musculus) (UniProt Q05769).
T3 sequence (whole entry): T1 sequence (Q05769 whole entry)
The data set is described as follows: Inhibition of LPS-induced COX-2 in mouse J774 cells using arachidonic acid as substrate assessed as inhibition of prostaglandin E2 production at 10 uM preincubated for 15 mins followed by substrate addition measured after 30 mins by RIA. The format is cell-based.

For data set [10], the target named is T4, Prostaglandin G/H synthase 1 (Mus musculus) (UniProt P22437).
T4 sequence (whole entry): T2 sequence (P22437 whole entry)
Description: Inhibition of COX-1 in mouse J774 cells using arachidonic acid as substrate assessed as inhibition of prostaglandin E2 production at 10 uM preincubated for 15 mins followed by substrate addition measured after 30 mins by RIA. The format is cell-based. The gist of the method: as §4

The test system of data set [11] is Mus musculus. The data set is described as follows: Analgesic activity in Swiss albino mouse assessed as reduction of acetic acid-induced writhing at 10 mg/kg, po measured every 10 mins after 5 mins of administration relative to control. The format is functional. Further details: scale not given: the % may be the effect or the level left. The gist of the method:
as §2

For data set [12], the system named is Mus musculus. The data set is described as follows: Analgesic activity in Swiss albino mouse assessed as reduction of acetic acid-induced writhing at 20 mg/kg, po measured every 10 mins after 5 mins of administration relative to control. The format is functional. Further details: scale not given: the % may be the effect or the level left. Summed up:
as §2

For data set [13], the system named is Mus musculus. Description: Analgesic activity in Swiss albino mouse assessed as reduction of acetic acid-induced writhing at 3 mg/kg, po measured every 10 mins after 5 mins of administration relative to control. More on the design: scale not given: the % may be the effect or the level left. The format is functional. Summed up: as §2
The target in data set [14] is T5, Prostaglandin G/H synthase 2 (Homo sapiens, UniProt P35354).
T5 sequence (P35354 whole entry): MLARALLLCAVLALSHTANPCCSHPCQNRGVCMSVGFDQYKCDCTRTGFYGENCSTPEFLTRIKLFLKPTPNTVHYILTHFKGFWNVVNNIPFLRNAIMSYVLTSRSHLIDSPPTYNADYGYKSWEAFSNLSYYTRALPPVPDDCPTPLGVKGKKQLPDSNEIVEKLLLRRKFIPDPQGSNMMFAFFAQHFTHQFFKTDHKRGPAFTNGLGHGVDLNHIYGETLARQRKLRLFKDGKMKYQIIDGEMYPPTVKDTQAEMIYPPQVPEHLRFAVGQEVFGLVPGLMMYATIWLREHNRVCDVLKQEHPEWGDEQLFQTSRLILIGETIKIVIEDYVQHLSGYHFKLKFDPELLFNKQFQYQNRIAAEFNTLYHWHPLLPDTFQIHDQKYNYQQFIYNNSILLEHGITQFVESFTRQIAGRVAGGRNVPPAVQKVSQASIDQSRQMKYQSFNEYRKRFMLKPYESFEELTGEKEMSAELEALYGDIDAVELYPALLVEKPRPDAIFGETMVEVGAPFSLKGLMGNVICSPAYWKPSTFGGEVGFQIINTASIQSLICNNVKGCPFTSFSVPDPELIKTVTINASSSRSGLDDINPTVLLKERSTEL
More on the design: species or system Blood.

For data set [15], the target named is Prostaglandin G/H synthase 1 (Homo sapiens, UniProt P23219). Description: Inhibition of COX-1 in human whole blood assessed as thromboxane B2 production by RIA.
Prostaglandin G/H synthase 1 (Homo sapiens, UniProt P23219), sequence (P23219 whole entry): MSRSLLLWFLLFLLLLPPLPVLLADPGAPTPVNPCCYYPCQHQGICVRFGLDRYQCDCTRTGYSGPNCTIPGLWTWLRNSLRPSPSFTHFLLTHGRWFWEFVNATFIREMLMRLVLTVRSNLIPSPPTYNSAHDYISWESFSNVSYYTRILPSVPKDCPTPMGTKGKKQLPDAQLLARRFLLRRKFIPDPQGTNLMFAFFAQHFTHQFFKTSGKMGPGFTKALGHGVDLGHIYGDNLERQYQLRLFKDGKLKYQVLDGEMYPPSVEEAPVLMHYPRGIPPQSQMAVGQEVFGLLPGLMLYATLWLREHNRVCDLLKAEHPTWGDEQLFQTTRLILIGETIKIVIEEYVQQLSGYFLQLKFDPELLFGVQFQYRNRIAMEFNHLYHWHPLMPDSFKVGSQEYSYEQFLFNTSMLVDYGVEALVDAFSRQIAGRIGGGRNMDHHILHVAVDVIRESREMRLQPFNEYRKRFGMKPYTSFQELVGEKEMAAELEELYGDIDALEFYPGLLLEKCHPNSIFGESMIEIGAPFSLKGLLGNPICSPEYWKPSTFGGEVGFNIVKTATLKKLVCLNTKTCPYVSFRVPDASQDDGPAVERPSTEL

As to `Cc1c(CC(=O)NCCO[N+](=O)[O-])cc(-c2ccc(S(C)(=O)=O)cc2)n1-c1cccc(F)c1`, the results for the solubility at 1.5 h in [1] and in [2] were > 200 µM and 150 µM (≈ 71.3 µg/mL), respectively. Further, the Activity result was “Dose-dependent effect” in the data set on Mus musculus [3], 55% in the data set on Mus musculus [6], 18% in the data set with Mus musculus [11] and 37% in the data set with Mus musculus [12]. For the same compound, the Emax in the data set on Thoracic aorta [4] came to 49%. Also, the outcome with Thoracic aorta [5] was inactive. Besides, the Ratio IC50 with J774 was > 33. For the same compound, the values for the IC50 in [7] and in data set [8] were 0.3 µM and > 10 µM, respectively. The inhibition amounted to 95% in data set [9] and 0% in data set [10].

For the compound `Cc1c(CC(=O)NCCCO[N+](=O)[O-])cc(-c2ccc(S(C)(=O)=O)cc2)n1-c1ccc(F)cc1`, the Activity entry in the data set with Mus musculus [3] is “Dose-dependent effect”; with Mus musculus [13] it was 17%; in the data set with Mus musculus [11], 37%; in the data set on Mus musculus [12], 37%. For the same compound, in the data set with J774, the Ratio IC50 is > 32. In addition, the IC50 in data set [7] was 0.31 µM; in data set [8] it was > 10 µM. The inhibition in data set [9] was found to be 100%; in [10] it was 0%.

In the case of `Cc1c(CC(=O)NCCO)cc(-c2ccc(S(C)(=O)=O)cc2)n1-c1ccc(F)cc1`, the IC50 is 1.4 µM in data set [14], 1.9 µM in data set [15] and > 10 µM in data set [8]. Also, the Activity result in the data set with Mus musculus [3] is “Dose-dependent effect”; with Mus musculus [11], 37%; with Mus musculus [12] it was 61%. In addition, the Ratio IC50 in the data set with J774 was > 33. Moreover, the figures for the inhibition in data set [9] and in data set [10] were 100% and 0%, respectively.
